# This is a sample that favours compounds with a hit; in the whole collection about 0.72% have one here.
# hIAP block = blocks human intestinal alkaline phosphatase | inhibition, % at 10 µM | purified IAP, CDP-Star luminescence, 30 min | P09923 | 330,000 compounds, 0.12% hits;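 active means inhibition reaching a set limit with compound at 10 µM in the primary screen, cut at about 35% in these data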;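 further: plate controls were DMSO wells with enzyme for no effect and no-enzyme buffer wells for full effect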
# Target sequence (P09923 whole entry, looked up): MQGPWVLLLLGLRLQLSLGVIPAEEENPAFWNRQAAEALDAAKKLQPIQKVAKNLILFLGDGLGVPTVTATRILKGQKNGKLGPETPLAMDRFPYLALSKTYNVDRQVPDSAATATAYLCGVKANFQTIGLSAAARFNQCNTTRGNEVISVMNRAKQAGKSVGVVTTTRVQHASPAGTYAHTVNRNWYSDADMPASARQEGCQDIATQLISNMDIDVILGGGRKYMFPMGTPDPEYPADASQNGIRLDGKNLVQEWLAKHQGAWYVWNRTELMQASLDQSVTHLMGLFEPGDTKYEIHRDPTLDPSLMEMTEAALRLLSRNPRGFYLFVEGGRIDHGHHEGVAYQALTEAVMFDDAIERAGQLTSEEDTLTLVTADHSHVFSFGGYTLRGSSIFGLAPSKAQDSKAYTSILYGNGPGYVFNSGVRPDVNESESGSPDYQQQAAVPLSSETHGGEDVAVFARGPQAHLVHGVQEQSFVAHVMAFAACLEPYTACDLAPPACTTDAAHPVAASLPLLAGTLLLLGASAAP
# mIAP activ = increases mouse intestinal alkaline phosphatase activity; 330,000 compounds, 0.24% hits; muIAP, CDP-Star luminescence, 30 min; hits give high values; 1 = vehicle-only enzyme signal, 0 = enzyme-free wells; activation factor at 10 µM;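 active means activation factor of at least 2 at 20 µM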
#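 System: Mouse IAP enzyme | Also added: CDP-Star substrate | Dosing: Compounds dispensed in DMSO | Schedule: 30 min enzyme-substrate-compound incubation at room temperature | Technique: Chemiluminescence readout | Control set: DMSO-only wells and no-enzyme negative control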
# mIAP inh = mouse IAP inhibition. purified mouse IAP, CDP-Star luminescence, 30 min. inhibition, % at 10 µM. 330,000 compounds, 0.2% hits. AID 2806;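 active means inhibition of at least 40% at 10 µM in the primary screen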;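 further: plate controls were DMSO with enzyme for no effect and no enzyme wells for full effect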
# bIAP activator = increases bovine intestinal alkaline phosphatase activity. purified bovine IAP, CDP-star luminescence, 30 min; hits give high values; fold of DMSO-control signal, blank-subtracted. activation factor at 20 µM. 200,000 compounds, 0.17% hits. AID 1016;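 active means activation factor of 2 or more at 20 µM, a signal rise over negative controls twice the positive control's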
# bIAP inhibitor = blocks bovine intestinal alkaline phosphatase activity; inhibition, % at 20 µM; 190,000 tested, under 10 active; purified bovine IAP, CDP-star luminescence, 30 min;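 active means over 50% inhibition of intestinal alkaline phosphatase at 20 µM in the single-dose screen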
#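 Assay system – bovine IAP enzyme · Quantity – bovine IAP at 1/65,000,000 final dilution · Detection – CDP-star luminescence signal · Times – 30 min reaction at room temperature · Also added – CDP-star substrate at 30 µM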
# hIAP activ = human IAP activation. AID 2524. P09923. 330,000 compounds, 0.16% hits. purified human IAP, CDP-Star luminescence, 30 min; hits give high values; 1 = vehicle-only enzyme, 0 = enzyme-free background. activation factor at 10 µM;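 active means activation factor of the enzyme at least 2-fold when tested at 20 µM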
# hIAP act confirm = human IAP activation confirmation. purified IAP, CDP-Star luminescence, 30 min; hits give low values. shares compounds with hIAP activ. AID 434926. 880 compounds, 10% hits. activation (%Activity, negative = activation), % at 8.3 µM;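 active means at least twofold enzyme activation in any of six single-dose repeats, which the averaged readout prints as negative percent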
# Active calls of the source: *; . = no result given.
SMILES,hIAP block,mIAP activ,mIAP inh,bIAP activator,bIAP inhibitor,hIAP activ,hIAP act confirm
COC(=O)[C@]1(C)N[C@H](CN(C)C(=O)Nc2ccc(OC)cc2)[C@@H]2C(=O)N(Cc3ccccc3)C(=O)[C@@H]21,-21.0,1.09,-9.1,.,.,1.21,.
CC1(C)C[C@@H](O)CC2(C1)C[C@]1(C)CC(O)[C@H]2C(C)(C)C1 (stereo partly specified),-105.2,0.94,6.0,.,.,2.05*,-93.3*
N#C/C(=N\Nc1ccc(S(=O)(=O)N2CCCCCC2)cc1)C(N)=S,37.3*,0.847,15.3,0.9,7.9,0.627,8.5
Cc1ccc(C(=O)NNC(=O)CCC(=O)NCc2ccccc2)cc1Br,-121.3,0.892,10.8,.,.,2.21*,1.6
COc1ccc(CNC(=S)Nc2ccccc2)cc1Cl,-5.7,1.4,-40.4,.,.,1.06,.
O=C(c1cc(COc2ccccc2)on1)N1CCCC(CN2CCOCC2)C1 (stereo unspecified),-36.1,0.917,8.3,.,.,1.36,.
Cc1ccc(C(=O)Nc2ccnc(-c3ccncc3)n2)cc1,2.3,1.06,-6.4,0.9,7.9,0.977,.
Cc1ccc(C(C)C)cc1OCC(=O)NNC(=O)Nc1ccccc1,-42.9,1.02,-2.0,.,.,1.43,.
CC(=O)N1CCOc2ccc(S(=O)(=O)N3C(C)CCCC3C)cc21 (stereo unspecified),12.3,0.912,8.8,.,.,0.877,.
CCN(C(=O)CSc1cc(C)c2ccccc2n1)c1c(N)n(Cc2ccccc2)c(=O)[nH]c1=O,1.7,1.06,-6.1,1.1,-6.6,0.983,.
N#C/C(=C/c1ccc(O)c(O)c1)c1nc2ccccc2[nH]1,58.2*,0.643,35.7,.,.,0.418,4.1
COc1ccc(NC(=O)CSc2nnc(-c3ccco3)c(-c3ccco3)n2)cc1OC,1.1,0.816,18.4,.,.,0.989,.
CCOC(=O)CNC(=O)c1ccc(Br)s1,6.7,1.05,-5.4,.,.,0.933,.
O=C(NC(=S)NNC(=O)c1ccccc1O)c1cccs1,-101.7,0.774,22.6,.,.,2.02*,-2.5
NC(=O)N/N=C/c1cc(Br)ccc1OC(=O)c1ccccc1,-7.7,1.06,-5.7,1.3,-30.7,1.08,.
C/C(=N/Nc1ccccc1[N+](=O)[O-])c1ccc([N+](=O)[O-])cc1,36.8*,0.906,9.4,.,.,0.632,-232.7*
Cc1ccc(O)c(/C=N/NC(=O)c2[nH]ncc2Br)c1,-122.8,0.794,20.6,1,4.7,2.23*,23.2
CCC(NC(=S)NC1CCCCC1)c1ccc(C(C)C)cc1 (stereo unspecified),-310.7,5.67*,-467.0,.,.,4.11*,-24.1*
CC(C)(C)NC(=O)C(=O)NN=C1CCCCCC1,-6.9,1.05,-4.7,1,2.5,1.07,.
O=C(COc1ccc(Cl)cc1)OCC(=O)N1CCCc2ccccc21,35.8*,0.561,43.9*,0.9,12.8,0.642,-20.0
Cc1cc(C)c(S(=O)(=O)Nc2cccc(/C=C/C(=O)O)c2)c(C)c1,-2.7,0.959,4.1,1.4,-43.6,1.03,.
CC(C)(C)NCC(=O)c1c[nH]c2ccccc12,-108.3,1.15,-14.9,0.9,9.8,2.08*,-58.1
COc1ccc(NC(=O)NNC(=O)C(C)Oc2ccc3ccccc3c2)cc1OC (stereo unspecified),-37.2,1.05,-5.1,.,.,1.37,.
C/C(CCc1ccc2c(c1)OCO2)=N\N=C(/N)SC1CC(=O)N(c2ccccc2F)C1=O (stereo unspecified),28.4,0.962,3.8,1,-1.3,0.716,.
CCOC(=O)c1ccc(NC(=O)c2nc[nH]c2C(=O)NCCCCCNC(=O)OC(C)(C)C)cc1,-128.5,1.07,-6.6,.,.,2.29*,7.1
SMILES,hIAP block,mIAP activ,mIAP inh,bIAP activator,bIAP inhibitor,hIAP activ,hIAP act confirm
C#CCOCCOCCOCCNc1nc(N2CCN(C(=O)Cn3cc(CCCN=C(N)N)nn3)CC2)nc(N2CCN(C(=O)[C@H]([C@@H](C)CC)n3cc(CCCCN)nn3)CC2)n1,8.4,1.06,-6.4,.,.,0.916,.
Cc1cc2nc3s/c(=C/c4ccc(-c5ccccc5C(=O)O)o4)c(=O)n3c2cc1C,23.2,0.856,14.4,.,.,0.768,.
CN(Cc1ncc[nH]1)Cc1cn(-c2ccccc2)nc1-c1ccc2c(c1)OCO2,-13.7,1.13,-13.0,.,.,1.14,.
O=C(NCCS(=O)(=O)N1CCN(c2cccc(Cl)c2)CC1)c1cc(=O)c2ccccc2o1,38.6*,0.908,9.2,.,.,0.614,-5.2
CC(=O)CCc1ccc(Oc2nc(-c3cccnc3)nc3ccccc23)cc1,35.9*,0.861,13.9,1.1,-12.8,0.641,42.0
N#C/C(=N\Nc1ccc([N+](=O)[O-])cc1)C(N)=S,35.2*,0.658,34.2,.,.,0.648,-9.3
O=C(CSc1nnc(-c2ccco2)o1)c1ccc(F)c(F)c1,8.3,0.88,12.0,0.7,27.5,0.917,.

# Compound activity as filed in PubChem.
